Active and inactive are the calls of the source. No cut-off for these calls is given here.

The values that follow come from ChEMBL document CHEMBL1153417, “5,7,8-Trimethyl-benzopyran and 5,7,8-trimethyl-1,4-benzoxazine aminoamide derivatives as novel antiarrhythmics against ischemia-reperfusion injury” (J Med Chem, 2009).

Data set [1] has as its system Heart. In words: Antioxidant activity in ischemia-reperfusion injury exposed Wistar rat heart assessed as malondialdehyde level per gram of wet tissue at 1 uM by thiobarbituric acid test. It is filed as functional. The method, boiled down: (§1)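 Rat hearts were taken under pentobarbital (30-40 mg per animal) after iv heparin. They were perfused by Langendorff at 90 cm H2O with oxygenated KHB buffer (pH 7.2, 11 mmol l-1 glucose) at 37 °C. After 20 min equilibration came 15 min ischemia (glucose-free KHB with 10 mM Tris-HCl, N2-equilibrated), then 60 min reperfusion. Compound was present for the last 5 min of ischemia and through reperfusion; n = 3-5.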

A short description of data set [2]: Electrophysiological effect in New Zealand rabbit right ventricular papillary muscle assessed as action potential amplitude at 5 uM at 1 Hz stimulation frequency. The data set is classed as functional, Oryctolagus cuniculus, Muscle tissue. The method, boiled down:
(§2)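 Right ventricular papillary muscle tips were superfused at 37 °C with bicarbonate solution (pH 7.35-7.40, 95% O2/5% CO2). They were paced at 1 Hz (1000 ms cycle length) with 1 ms constant-current pulses through a bipolar platinum electrode. Transmembrane potentials were recorded by conventional microelectrodes, and RP, CT, APA, Vmax, APD50 and APD90 were measured automatically.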

Data set [3] is described as follows: Electrophysiological effect in New Zealand rabbit right ventricular papillary muscle assessed as maximal rate of depolarization at 5 uM at 1 Hz stimulation frequency. It is filed as functional, Oryctolagus cuniculus, Muscle tissue. Put shortly:
as §2

The test system of data set [4] is Heart. In words: Antiarrhythmic activity in ischemia-reperfusion injury exposed Wistar rat heart assessed as arrhythmia score at 1 uM. The data set is classed as functional. Put shortly: as §1
Data set [5] can be described thus: Electrophysiological effect in New Zealand rabbit right ventricular papillary muscle assessed as action potential duration measured at 90% repolarization at 5 uM at 1 Hz stimulation frequency. It is filed as functional, Oryctolagus cuniculus, Muscle tissue. The method, boiled down: as §2
For data set [6], the system named is Heart. Kind of data set: Antiarrhythmic activity in ischemia-reperfusion injury exposed Wistar rat heart assessed as premature ventricular beats at 1 uM relative to untreated control. It is filed as functional. Put shortly: as §1
Data set [7] is described as follows: Electrophysiological effect in New Zealand rabbit right ventricular papillary muscle assessed as action potential duration measured at 50% repolarization at 5 uM at 1 Hz stimulation frequency. The data set is classed as functional, Oryctolagus cuniculus, Muscle tissue. Put shortly: as §2
For data set [8], the species on record is Oryctolagus cuniculus. In words: Electrophysiological effect in New Zealand rabbit right ventricular papillary muscle assessed as resting membrane potential at 5 uM at 1 Hz stimulation frequency. The data set is classed as functional, tissue-based. Conditions: Muscle tissue. The method, boiled down: as §2
The species named for data set [9] is Oryctolagus cuniculus. Kind of data set: Electrophysiological effect in New Zealand rabbit right ventricular papillary muscle assessed as increase in conduction time at 5 uM at 1 Hz stimulation frequency. It is filed as functional, tissue-based. Particulars: Muscle tissue. The method, boiled down:
as §2

Data set [10] relates to Heart. In words: Antioxidant activity in ischemia-reperfusion injury exposed Wistar rat heart assessed as reduction of malondialdehyde level at 2 uM by thiobarbituric acid test relative to control. The data set is classed as functional. The arrangement: scale not given: the % may be the effect or the level left. Put shortly:
as §1

For data set [11], the system named is Heart. In words: Antiarrhythmic activity in ischemia-reperfusion injury exposed Wistar rat heart assessed as premature ventricular beats at 30 uM relative to untreated control. The data set is classed as functional. Put shortly:
as §1

In data set [12] the test system is Heart. In words: Antiarrhythmic activity in ischemia-reperfusion injury exposed Wistar rat heart assessed as premature ventricular beats at 100 uM relative to untreated control. It is filed as functional. The method, boiled down: as §1
In data set [13] the test system is Heart. Kind of data set: Toxicity in ischemia-reperfusion injury exposed Wistar rat heart assessed as induction of ventricular fibrillation at 1 uM. It is filed as tissue-based. Put shortly:
as §1

Data set [14] has as its system Heart. In words: Toxicity in ischemia-reperfusion injury exposed Wistar rat heart assessed as induction of ventricular tachycardia at 1 uM. The data set is classed as tissue-based. Put shortly:
as §1

The test system of data set [15] is Heart. In words: Antioxidant activity in ischemia-reperfusion injury exposed Wistar rat heart assessed as reduction of malondialdehyde level at 1 uM by thiobarbituric acid test relative to control. It is filed as functional. The arrangement: scale not given: the % may be the effect or the level left. Put shortly: as §1
The nature of data set [16]: Electrophysiological effect in New Zealand rabbit right ventricular papillary muscle assessed as action potential duration measured at 50% repolarization at 20 uM at 1 Hz stimulation frequency. It is filed as functional, Oryctolagus cuniculus, Muscle tissue. Put shortly: as §2
A short description of data set [17]: Electrophysiological effect in New Zealand rabbit right ventricular papillary muscle assessed as maximal rate of depolarization at 20 uM at 1 Hz stimulation frequency. It is filed as functional, Oryctolagus cuniculus, Muscle tissue. Put shortly: as §2
Data set [18] is filed under the species Oryctolagus cuniculus. In words: Electrophysiological effect in New Zealand rabbit right ventricular papillary muscle assessed as resting membrane potential at 20 um at 1 Hz stimulation frequency. The data set is classed as functional, tissue-based. Particulars: Muscle tissue. The method, boiled down:
as §2

Data set [19] is described as follows: Electrophysiological effect in New Zealand rabbit right ventricular papillary muscle assessed as action potential amplitude at 20 uM at 1 Hz stimulation frequency. It is filed as functional, Oryctolagus cuniculus, Muscle tissue. The method, boiled down: as §2
A short description of data set [20]: Electrophysiological effect in New Zealand rabbit right ventricular papillary muscle assessed as action potential duration measured at 90% repolarization at 20 uM at 1 Hz stimulation frequency. It is filed as functional, Oryctolagus cuniculus, Muscle tissue. Put shortly: as §2

For `CCOC(=O)C1(C)CN(C(=O)CN(CC)CC)c2c(C)cc(C)c(C)c2O1` (configuration not stated), the Activity in the data set with Heart [1] was 88.6 ng/g; in data set [2] it was 110.9 mV; in [3], 171.9 V/s; in the data set with Heart [4], 1; in data set [5], 201.2 ms; in the data set on Heart [6], 3%. The Activity in data set [7] was 161.7 ms; in the data set listed under Oryctolagus cuniculus [8], -86.6 mV; with Heart [10], 61%. Further, in the data set filed under Oryctolagus cuniculus [9], the outcome was Active.
Take `CCN(CC)CC(=O)N1CCOc2c(C)c(C)c(Cl)c(C)c21`: the Activity with Heart [1] came out at 163 ng/g; in the data set with Heart [4] it was 1; in the data set with Heart [6] it was 3.9%; with Heart [10], 29%.
Take `CCN(CC)CC(=O)NC1CC(C)(C)Oc2c(C)c(C)c(O)c(C)c21` (configuration not stated): the results for the Activity with Heart [11] and in the data set on Heart [12] were 9% and 8%, respectively.
Consider `CCN(CC)CC(=O)N1C[C@@H](c2ccccc2)Oc2c(C)c(C)c(Cl)c(C)c21`, for which the Activity in the data set with Heart [1] came out at 153 ng/g; with Heart [4], 1; in the data set on Heart [6], 0.8%.
Regarding `CCN(CC)CC(=O)N1C[C@H](c2ccccc2)Oc2c(C)c(C)c(Cl)c(C)c21`, the Activity was 106 ng/g in the data set on Heart [1]; 4.3 in the data set on Heart [4]; “Toxic” in the data set with Heart [13]; 1.5% with Heart [6]; “Toxic” in the data set on Heart [14]; 50% in the data set on Heart [15].
As for `CCN(CC)CC(=O)N1CC(C)(C)Oc2c(C)c(C)cc(C)c21`, the Activity in the data set with Heart [1] came to 160 ng/g; in [2], 108.4 mV; in data set [3], 175.4 V/s; in the data set with Heart [4], 5.1; in data set [5], 179.5 ms; in the data set with Heart [6] it was 1.6%. Moreover, the Activity was 147.1 ms in data set [7] and -85.9 mV in the data set filed under Oryctolagus cuniculus [8]. Further, the outcome in the data set filed under Oryctolagus cuniculus [9] was Active.
For the molecule `CCN(CC)CC(=O)NC1CC(c2ccccc2)Oc2c(C)c(C)c(O)c(C)c21` (configuration not stated), the Activity in the data set with Heart [1] was 129 ng/g; in the data set with Heart [4] it was 3.6; in the data set with Heart [6], 4.3%; with Heart [10], 45%.
Turning to `CCN(CC)CC(=O)N1CC(c2ccccc2)Oc2c(C)c(C)c(OC)c(C)c21` (configuration not stated), the Activity with Heart [1] stood at 136 ng/g; with Heart [4], 1; in the data set with Heart [6], 2.8%.
Turning to `CCN(CC)CC(=O)N1CC(c2ccccc2)Oc2c(C)c(C)cc(C)c21` (configuration not stated), the Activity in the data set on Heart [1] turned out to be 120 ng/g; in data set [2], 115.1 mV; in data set [3] it was 174.5 V/s; with Heart [4], 1; in data set [5] it was 210.9 ms; in the data set on Heart [6], 0.5%. Further, the Activity in data set [7] is 175.6 ms; in the data set listed under Oryctolagus cuniculus [8], -82.7 mV; with Heart [10], 48%. The outcome in the data set filed under Oryctolagus cuniculus [9] was Active.
As for `CCN(CC)CC(=O)N1CC(C)(C)Oc2c(C)c(C)c(Cl)c(C)c21`, the Activity stood at 143 ng/g with Heart [1]; 116.2 mV in [2]; 188.4 V/s in data set [3]; 5.7 with Heart [4]; 214.4 ms in data set [5]; 2.1% in the data set on Heart [6]. Moreover, the Activity in [7] was 171.6 ms; in the data set filed under Oryctolagus cuniculus [8], -85.3 mV.
For the molecule `CCN(CC)CC(=O)N1CC(c2ccccc2)Oc2c(C)c(C)c(Cl)c(C)c21` (configuration not stated), the values for the Activity with Heart [1], in the data set with Heart [4] and with Heart [6] were 118 ng/g, 1 and 1%, respectively.
As to `CC(C)NCC(O)c1ccc(NS(C)(=O)=O)cc1` (configuration not stated) [SOTALOL], the Activity in [16] is 219.9 ms; in data set [17] it was 202.4 V/s; in the data set filed under Oryctolagus cuniculus [18], -85.9 mV; in [19] it was 109.5 mV; in [20], 275 ms.
Turning to `CCN(CC)CC(=O)N1CCOc2c(C)c(C)cc(C)c21`, the Activity came to 152 ng/g with Heart [1]; 111.9 mV in data set [2]; 200.2 V/s in data set [3]; 1.3 with Heart [4]; 236.8 ms in [5]; 3.4% with Heart [6]. Moreover, the Activity in data set [7] is 192.3 ms; in the data set filed under Oryctolagus cuniculus [8], -85.8 mV; in the data set on Heart [10], 34%.
For the molecule `CCOC(=O)C1(C)CN(C(=O)CN(CC)CC)c2c(C)c(Cl)c(C)c(C)c2O1` (configuration not stated), the Activity was 105.1 mV in data set [2]; 184.7 V/s in [3]; 159.5 ms in data set [5]; 107.7 ms in data set [7]; -81.5 mV in the data set listed under Oryctolagus cuniculus [8]. Moreover, in the data set listed under Oryctolagus cuniculus [9], the outcome was Active.
For `CCCCCCC1(C)CC(NC(=O)CN(CC)CC)c2c(C)c(O)c(C)c(C)c2O1` (configuration not stated), the figures for the Activity with Heart [11] and with Heart [12] were 10% and 9%, respectively.
In the case of `CCN(CC)CC(=O)Nc1c(C)cccc1C` [LIDOCAINE], the Activity came out at 160 ng/g in the data set on Heart [1], 1 with Heart [4] and 3.1% with Heart [6].
Take `Cc1cccc(C)c1OCC(C)N` (configuration not stated) [MEXILETINE]: the Activity in data set [16] is 141 ms; in data set [17] it was 190.3 V/s; in the data set filed under Oryctolagus cuniculus [18], -85.7 mV; in [19] it was 105.9 mV; in [20], 180.9 ms.
